Shown are actives, neighbours in structure and some others; about 3.7% of the full set was active somewhere.
NPY-Y1 PAM-ag = NPY-Y1 receptor potentiators or agonists, primary screen, cell-based | activation, % at 3.6 µM | actives 0.37% (n = 220,000) | NPY-Y1 expressing cells, potentiator/agonist activation | Neuropeptide Y receptor type 1 (Homo sapiens), P25929; in the data active = activation above about 33%, passing the limit was not always enough;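 note: cells stimulated with NPY at EC10 then isoproterenol at EC100; 0% = low agonist plus stimulus and 100% = saturating agonist plus stimulus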
Furin inh = human furin inhibitors, primary screen, biochemical, fluorescence intensity | inhibition, % at 20 µM or 30 µM | purified furin, fluorogenic substrate cleavage | P09958 | actives 0.061% (n = 220,000) | AID 463115, 2010; in the data active = inhibition above about 25%
NPY-Y2 antag = NPY-Y2 receptor antagonists, primary screen, cell-based; Neuropeptide Y receptor type 2 (Homo sapiens), P49146; NPY-Y2 expressing cells, antagonist mode; inhibition, % at 2.7 µM; actives 0.99% (n = 140,000); AID 793, 2007;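 note: 0% = vehicle with agonist challenge and 100% = reference antagonist with challenge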
NPY2 pot ag = NPY-Y2 potentiators or agonists, primary screen, cell-based. cells expressing NPY-Y2, potentiator/agonist read-out. activation, % at 3.6 µM. actives 0.45% (n = 220,000); in the data active = activation above about 27%;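 note: cells stimulated with NPY near EC25 plus isoproterenol at EC100; 0% = vehicle plus submaximal agonist and 100% = vehicle plus saturating agonist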
KCC2 mod = KCC2 cotransporter modulators, thallium flux, primary screen, cell-based, HEK293 KCC2, FluoZin-2 fluorescence, MLSMR; B-score of Tl+ flux slope (higher = more flux/activation; lower = inhibition) at 10 µM; Solute carrier family 12 member 5 (Homo sapiens), Q9H2X9; actives 2.2% (n = 190,000); AID 1456, 2008; KCC2 cells, thallium flux FluoZin-2 fluorescence;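 active = thallium flux slope and its plate-corrected score both differing from the plate sample mean at a set confidence after two filtering rounds, in either direction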;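 note: slope of fluorescence scaled to starting intensity during 10 to 20 s after thallium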
Target sequence (Q9H2X9 whole entry, looked up): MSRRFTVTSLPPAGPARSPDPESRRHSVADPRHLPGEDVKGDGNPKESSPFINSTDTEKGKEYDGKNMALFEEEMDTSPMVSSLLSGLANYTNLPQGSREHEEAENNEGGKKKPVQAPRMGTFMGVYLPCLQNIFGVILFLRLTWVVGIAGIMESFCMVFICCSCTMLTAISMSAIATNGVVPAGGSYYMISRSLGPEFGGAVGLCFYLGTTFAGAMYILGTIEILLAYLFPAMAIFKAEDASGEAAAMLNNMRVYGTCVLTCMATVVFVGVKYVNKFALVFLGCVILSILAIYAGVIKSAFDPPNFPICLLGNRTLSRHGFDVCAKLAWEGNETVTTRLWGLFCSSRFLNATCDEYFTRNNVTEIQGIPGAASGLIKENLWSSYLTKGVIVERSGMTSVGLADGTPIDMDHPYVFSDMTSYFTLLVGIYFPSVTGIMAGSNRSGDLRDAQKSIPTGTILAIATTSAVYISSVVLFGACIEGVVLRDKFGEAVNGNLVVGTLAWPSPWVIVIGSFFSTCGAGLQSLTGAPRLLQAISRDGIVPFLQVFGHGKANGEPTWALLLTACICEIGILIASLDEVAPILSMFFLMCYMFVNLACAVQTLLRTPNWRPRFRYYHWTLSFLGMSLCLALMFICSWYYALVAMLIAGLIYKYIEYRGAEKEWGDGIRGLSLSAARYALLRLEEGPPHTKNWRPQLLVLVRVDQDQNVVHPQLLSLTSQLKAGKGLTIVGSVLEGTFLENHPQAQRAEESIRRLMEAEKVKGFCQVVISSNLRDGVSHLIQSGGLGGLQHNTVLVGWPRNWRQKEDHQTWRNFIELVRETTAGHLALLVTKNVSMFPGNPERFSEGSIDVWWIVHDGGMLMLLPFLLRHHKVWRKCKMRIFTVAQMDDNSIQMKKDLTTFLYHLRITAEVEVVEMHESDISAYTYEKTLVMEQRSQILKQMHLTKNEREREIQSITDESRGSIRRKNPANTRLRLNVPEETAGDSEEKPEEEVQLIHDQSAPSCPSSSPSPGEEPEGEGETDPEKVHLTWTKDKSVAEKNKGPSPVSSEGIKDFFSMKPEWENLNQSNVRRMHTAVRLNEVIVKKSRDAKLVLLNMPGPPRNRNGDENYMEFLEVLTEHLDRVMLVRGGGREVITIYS
NPY-Y1 antag = NPY-Y1 receptor antagonists, primary screen, cell-based; Neuropeptide Y receptor type 1 (Homo sapiens), P25929; inhibition, % at 3.6 µM; actives 1% (n = 200,000); HEK293-CNG Y1 cells, membrane potential fluorescence; NPY at EC95, then isoproterenol;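 active = inhibition above the campaign mean inhibition of all tested compounds plus 3 SD, cut at about 20% in these data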;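 note: 0% = DMSO wells given NPY plus isoproterenol and 100% = isoproterenol alone without NPY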
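Test system – HEK293 Y1/CNG channel cell line · Also added – NPY agonist 25 nM, then isoproterenol 1 µM plus Ro 20-1724 25 µM · Compound dosing – one concentration, 3.6 µM, in 0.4% DMSO · Schedule – compound incubation 1 h at room temperature, readout 45 min post-stimulation · Technique – fluorescence, membrane potential probe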
NPY1 antag conf = NPY-Y1 receptor antagonists, retest of hits, confirmation, HEK293-CNG cells, membrane potential fluorescence, triplicate | inhibition, % at 3.6 µM | cAMP; NPY challenge against isoproterenol-raised cAMP | shares compounds with NPY-Y1 antag | actives 21% (n = 1,200); in the data active = inhibition above about 20%;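 note: 0% = vehicle with agonist plus stimulus and 100% = stimulus alone without agonist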
NPY-Y2 antag ct = NPY-Y2 receptor antagonists, selectivity check, confirmation, counter-screen for NPY-Y1 antagonist project, HEK293-CNG cells, membrane potential fluorescence, triplicate | shares compounds with NPY-Y1 antag | antagonism; cells given NPY, then isoproterenol | inhibition, % at 3.6 µM | actives 28% (n = 1,200) | AID 1255, 2008;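 note: 0% = DMSO with agonist challenge and 100% = reference antagonist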
* hit, by the source's call; . = not tested or not shown. Cut-off read from the data, not from the text of the source, unless noted: active = inhibition above about 17%; inactive = the rest.

SMILES	NPY-Y1 PAM-ag	Furin inh	NPY-Y2 antag	NPY2 pot ag	KCC2 mod	NPY-Y1 antag	NPY1 antag conf	NPY-Y2 antag ct
Cc1ccccc1Nc1c(-c2cccnc2)nc2ccccn12	42	-6	.	34	0.047	.	.	.
COc1ccc(C2=NOC(C(=O)NCc3cccs3)C2)cc1OC (configuration not stated)	-5	-15	7	-11	.	23*	8	9
N#CCCN(CCN1CCCC1)S(=O)(=O)c1ccc(-c2ccc([N+](=O)[O-])cc2)cc1	18	-5	.	3	-1.2	0	.	.
O=C(Nc1c2c(nn1-c1ccc(F)cc1)CS(=O)(=O)C2)C12CC3CC(CC(C3)C1)C2	-21	6	6	12	-0.93	33*	7	9
COc1cccc(-c2noc(C3CCCN(S(=O)(=O)c4cccc(Cl)c4C)C3)n2)c1 (configuration not stated)	2	-15	6	-5	.	30*	11	13
CCOC(=O)N1CCC(N2CCCC(C(=O)c3ccccc3OC)C2)CC1 (configuration not stated)	6	-29	.	3	.	6	.	.
COc1ccc2c(c1)C(C)=CC(C)(C)N2S(=O)(=O)c1ccc(Br)cc1	-15	-25	.	-18	-0.51	55*	27*	22*
c1ccc(-c2ccccc2OCCOCCN2CCCCC2)cc1	-34	-16	6	-15	-0.01	6	.	.
Nn1c(SCc2ccc(F)cc2)nnc1-c1ccncc1	7	-8	.	3	-0.89	.	.	.
Cc1cc(C(=O)OCCN2C(=O)c3ccccc3C2=O)c2ccccc2n1	1	-19	5	-4	-1.2	24*	1	5
CN(C[C@H](Cc1ccccc1)N(C[C@H](Cc1ccccc1)N(CCc1cc(C(F)(F)F)cc(C(F)(F)F)c1)N=O)N=O)N=O	-12	-36	.	-14	0.91	22*	19	8
Cc1nc2c(C(=O)N3CCN(c4ccccn4)CC3)cnn2c(C)c1Cc1cccc(Cl)c1	-22	-22	13	-21	-1.1	31*	12	12
O=C(C1c2ccccc2Oc2ccccc21)N1CCN(c2ccc(Cl)cc2)CC1	-15	-10	10	-22	-0.89	11	.	.
CCOc1cc(C2C3=C(CC(C)(C)CC3=O)Nc3n[nH]c(C)c32)ccc1O (configuration not stated)	-16	3	.	-10	-0.13	42*	26*	40*
O=c1[nH]c2cc(Cl)ccc2n1-c1ccccc1	6	-25	1	11	-1.4	0	.	.
Clc1ccc(-c2csc3ncnc(Cl)c23)cc1	2	-11	5	10	0.31	-1	.	.
O=C(NCC(c1cccnc1)N1CCN(c2ccc(F)cc2)CC1)C1CCCCC1 (configuration not stated)	-4	-14	2	-3	.	66*	2	2
COc1ccc(N(C)S(=O)(=O)c2cccc(C(=O)N(C)Cc3ccc(C)o3)c2)cc1	-9	-14	.	-14	-2.4	31*	7	16
CCOC(=O)c1cnc2ccc(OC)cc2c1Nc1ccc2c(c1)OCCO2	-33	-13	9	-14	-1.9	39*	13	8
COc1ccc(CCn2c(-c3ccc(OC)cc3)nc3c(c(=O)c4ccccc4n3C)c2=O)cc1	-26	-12	.	-10	0.059	.	.	.
COc1ccccc1NC(=O)CSc1nccc(=O)[nH]1	-24	-23	4	-4	0.14	4	.	.
O=C(/C=C/c1ccc(Cl)cc1)NCCSc1ccccc1	-39	-16	5	-19	-0.37	29*	20*	43*
COc1ccc(/C=C(\CC(=O)O)c2nc3ccccc3s2)cc1O	-2	0	.	-12	-0.37	4	.	.
Cc1cc2ncn(-c3ncnc4scc(-c5ccccc5)c34)c2cc1C	-25	-21	15	-13	-0.022	31*	18	13
CC1CN(S(=O)(=O)c2cccc(C(=O)Nc3ccc(S(=O)(=O)Nc4ncccn4)cc3)c2)CC(C)O1 (configuration not stated)	7	-6	.	-8	1.1	4	.	.
SMILES	NPY-Y1 PAM-ag	Furin inh	NPY-Y2 antag	NPY2 pot ag	KCC2 mod	NPY-Y1 antag	NPY1 antag conf	NPY-Y2 antag ct
Cc1ccc2nc(-c3ccccc3)c(CN3CCSCC3)n2c1	-10	-21	.	-8	-2.1	9	.	.
Nc1nc(SCc2ccc(F)cc2)ns1	-2	-26	.	-3	-1.3	6	.	.
CCOc1ccccc1CN1CCN(C/C=C/c2ccc(OC)cc2)CC1CCO (configuration not stated)	-35	-2	.	-51	-0.24	25*	12	14
O=c1c2ccccc2nnn1CSc1ccc2ccccc2n1	-1	2	4	-3	0.18	1	.	.
O=C(O)c1ccccc1N(Cc1ccccc1)C(=O)CO/N=C/c1ccccc1	-31	-13	15	-24	-1.5	22*	10	10
COc1cccc(NC(=O)CN2CCN(c3ccccc3F)CC2)c1	-36	-16	6	-15	-0.1	22*	6	6
CCOc1ccc(-c2cc(CCCC(=O)Nc3cccc(OC)c3)no2)cc1	-12	-20	8	-13	-0.5	21*	11	21*
O=C(Oc1ccc2ccccc2c1Cl)N1CCCCCC1	-12	-9	5	12	-0.9	7	.	.
Nc1ccccc1C(=O)NNc1ncc(C(F)(F)F)cc1Cl	-80	-11	5	-28	.	21*	5	8
Cc1cc(-c2nnc(CCC(=O)N(C)C(C)c3cccs3)o2)no1 (configuration not stated)	-5	4	.	-2	-0.41	.	.	.
Cc1cc(C(C)(C)C)oc1C(=O)N(CC(=O)NC1CCCC1)Cc1ccccc1	-13	-17	8	-6	1.1	12	.	.
CN(C)CCSc1nc(-c2ccccc2)nc2c1CCC2	-94	-16	16	-42	0.17	24*	12	20*

Assay outcomes as filed in PubChem BioAssay.
